From ChEMBL document CHEMBL5724801, “EUbOPEN Chemogenomics Library - Multiplex” (2024)
“And” between values parts separate entries of the source, which are not always exact repeats. Equal entries are not always repeated.

Test system: U2OS
Test: Multiplex assay against U2OS
Type: toxicity, cell-based
Conditions: human
Procedure, shortened: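 On a CQ1 microscope at 37°C and 5% CO2, live cells were imaged after compound addition. They had been stained at seeding with Hoechst33342, BioTracker Green Microtubule Cytoskeleton Dye, MitoTracker Red and Annexin V Alexa Fluor 680. CellPathfinder machine-learning gating assigned cells to Hoechst high-intensity objects or normal cells, normal cells to healthy, pyknosed or fragmented nuclei, and pyknosed cells to mitotic or apoptotic. Tubulin, mitochondrial-mass and membrane-permeability phenotypes are per cents of healthy-nucleus cells.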

[1] = 12 h, 1 µM, compound concentration 1 uM
[2] = 12 h, 10 µM, compound concentration 10 uM
[3] = 24 h, 1 µM, compound concentration 1 uM
[4] = 24 h, 10 µM, compound concentration 10 uM
[5] = 48 h, 1 µM, compound concentration 1 uM
[6] = 48 h, 10 µM, compound concentration 10 uM

## C[C@H](C[C@H](N)C(=O)O)C(=O)O [2S,4R-4-METHYLGLUTAMATE]
[1]
  Population Apoptotic (%): 31.91% and 61.54%
  Population Fragmented Nuclei (%): 3.36% and 4%
  Population Healthy Nuclei (%): 85.37% and 85.6%
  Population Hoechst High Intensity Objects (%): 0%
  Population Membrane Permeable-Phenotype (%): 2.25% and 5.61%
  Population Mitochondria Different-Phenotype (%): 0% and 3.74%
  Population Mitotic Cells (%): 68.09% and 38.46%
  Population Normal (%): 100%
  Population Pyknosed Nuclei (%): 11.27% and 10.4%
  Population Tubulin-Different-Phenotype (%): 0.28% and 0%
[2]
  Population Apoptotic (%): 36.84% and 47.06%
  Population Fragmented Nuclei (%): 0.57% and 3.31%
  Population Healthy Nuclei (%): 88.51% and 85.43%
  Population Hoechst High Intensity Objects (%): 0%
  Population Membrane Permeable-Phenotype (%): 1.95% and 3.88%
  Population Mitochondria Different-Phenotype (%): 0.32% and 6.98%
  Population Mitotic Cells (%): 63.16% and 52.94%
  Population Normal (%): 100%
  Population Pyknosed Nuclei (%): 10.92% and 11.26%
  Population Tubulin-Different-Phenotype (%): 3.25% and 0.78%
  Total Cell Count: 348 and 151
[3]
  Population Apoptotic (%): 54.55% and 80%
  Population Fragmented Nuclei (%): 3.12% and 6.67%
  Population Healthy Nuclei (%): 86.79% and 84.24%
  Population Hoechst High Intensity Objects (%): 0% and 0.6%
  Population Membrane Permeable-Phenotype (%): 1.48% and 3.6%
  Population Mitochondria Different-Phenotype (%): 0% and 5.04%
  Population Mitotic Cells (%): 45.45% and 20%
  Population Normal (%): 100% and 99.4%
  Population Pyknosed Nuclei (%): 10.09% and 9.09%
  Population Tubulin-Different-Phenotype (%): 0.42% and 0%
[4]
  Population Apoptotic (%): 38.3% and 31.25%
  Population Fragmented Nuclei (%): 0.43% and 1.99%
  Population Healthy Nuclei (%): 89.42% and 90.05%
  Population Hoechst High Intensity Objects (%): 0.22% and 0%
  Population Membrane Permeable-Phenotype (%): 1.45% and 3.31%
  Population Mitochondria Different-Phenotype (%): 0.48% and 3.87%
  Population Mitotic Cells (%): 61.7% and 68.75%
  Population Normal (%): 99.78% and 100%
  Population Pyknosed Nuclei (%): 10.15% and 7.96%
  Population Tubulin-Different-Phenotype (%): 1.45% and 0.55%
  Total Cell Count: 464 and 201
[5]
  Population Apoptotic (%): 50% and 51.52%
  Population Fragmented Nuclei (%): 3.72% and 3.91%
  Population Healthy Nuclei (%): 89.03% and 84.34%
  Population Hoechst High Intensity Objects (%): 0%
  Population Membrane Permeable-Phenotype (%): 1.47% and 2.11%
  Population Mitochondria Different-Phenotype (%): 0% and 2.95%
  Population Mitotic Cells (%): 50% and 48.48%
  Population Normal (%): 100%
  Population Pyknosed Nuclei (%): 7.24% and 11.74%
  Population Tubulin-Different-Phenotype (%): 1.02% and 1.27%
[6]
  Population Apoptotic (%): 54.05% and 54.84%
  Population Fragmented Nuclei (%): 2.19% and 2.47%
  Population Healthy Nuclei (%): 89.7% and 89.01%
  Population Hoechst High Intensity Objects (%): 0%
  Population Membrane Permeable-Phenotype (%): 1.1% and 1.23%
  Population Mitochondria Different-Phenotype (%): 0.12% and 1.23%
  Population Mitotic Cells (%): 45.95% and 45.16%
  Population Normal (%): 100%
  Population Pyknosed Nuclei (%): 8.11% and 8.52%
  Population Tubulin-Different-Phenotype (%): 1.47% and 0.31%
  Total Cell Count: 913 and 364

## Cc1cccc(F)c1C(=O)Nc1cnc(-c2cc3c(cc2Cl)OC(F)(F)O3)cn1 [ZEGOCRACTIN]
[1]
  Population Apoptotic (%): 54.76% and 21.05%
  Population Fragmented Nuclei (%): 1.87% and 5.79%
  Population Healthy Nuclei (%): 86.93% and 78.51%
  Population Hoechst High Intensity Objects (%): 0%
  Population Membrane Permeable-Phenotype (%): 0.61% and 6.32%
  Population Mitochondria Different-Phenotype (%): 0% and 12.63%
  Population Mitotic Cells (%): 45.24% and 78.95%
  Population Normal (%): 100%
  Population Pyknosed Nuclei (%): 11.2% and 15.7%
  Population Tubulin-Different-Phenotype (%): 0.61% and 0%
[2]
  Population Apoptotic (%): 37.66% and 30.95%
  Population Fragmented Nuclei (%): 0.97% and 1.07%
  Population Healthy Nuclei (%): 80.39% and 76.47%
  Population Hoechst High Intensity Objects (%): 0.24% and 0%
  Population Membrane Permeable-Phenotype (%): 0.6% and 8.39%
  Population Mitotic Cells (%): 62.34% and 69.05%
  Population Normal (%): 99.76% and 100%
  Population Pyknosed Nuclei (%): 18.64% and 22.46%
  Population Tubulin-Different-Phenotype (%): 3.01% and 4.9%
  Total Cell Count: 414 and 187
[3]
  Population Apoptotic (%): 49.12% and 21.74%
  Population Fragmented Nuclei (%): 2.5% and 3.68%
  Population Healthy Nuclei (%): 86.54% and 82.21%
  Population Hoechst High Intensity Objects (%): 0%
  Population Membrane Permeable-Phenotype (%): 0.22% and 5.22%
  Population Mitochondria Different-Phenotype (%): 0.22% and 7.46%
  Population Mitotic Cells (%): 50.88% and 78.26%
  Population Normal (%): 100%
  Population Pyknosed Nuclei (%): 10.96% and 14.11%
  Population Tubulin-Different-Phenotype (%): 0.89% and 0.75%
[4]
  Population Apoptotic (%): 37.72% and 34.92%
  Population Fragmented Nuclei (%): 3.21% and 2.36%
  Population Healthy Nuclei (%): 75.24% and 67.92%
  Population Hoechst High Intensity Objects (%): 0%
  Population Membrane Permeable-Phenotype (%): 2.76% and 6.94%
  Population Mitotic Cells (%): 62.28% and 65.08%
  Population Normal (%): 100%
  Population Pyknosed Nuclei (%): 21.55% and 29.72%
  Population Tubulin-Different-Phenotype (%): 2.76% and 2.78%
  Total Cell Count: 529 and 212
[5]
  Population Apoptotic (%): 35.96% and 56%
  Population Fragmented Nuclei (%): 3.36% and 3.03%
  Population Healthy Nuclei (%): 87.83% and 87.5%
  Population Hoechst High Intensity Objects (%): 0%
  Population Membrane Permeable-Phenotype (%): 1.69% and 2.6%
  Population Mitochondria Different-Phenotype (%): 0.34% and 5.63%
  Population Mitotic Cells (%): 64.04% and 44%
  Population Normal (%): 100%
  Population Pyknosed Nuclei (%): 8.8% and 9.47%
  Population Tubulin-Different-Phenotype (%): 1.58% and 0.43%
[6]
  Population Apoptotic (%): 51.14% and 60.82%
  Population Fragmented Nuclei (%): 5.7% and 6.6%
  Population Healthy Nuclei (%): 63.11% and 59.72%
  Population Hoechst High Intensity Objects (%): 0.14% and 0%
  Population Membrane Permeable-Phenotype (%): 2.48% and 8.72%
  Population Mitotic Cells (%): 48.86% and 39.18%
  Population Normal (%): 99.86% and 100%
  Population Pyknosed Nuclei (%): 31.2% and 33.68%
  Population Tubulin-Different-Phenotype (%): 4.97% and 4.65%
  Total Cell Count: 703 and 288
